Assay results as given in ChEMBL document CHEMBL4765483 (J Med Chem, 2021).
Calls of active or inactive are those of the source. No cut-off for these calls is given here.

Columns and labels:
Adenosine receptor A2b [1] = biological target: T1, Adenosine receptor A2b (Homo sapiens, UniProt P29275); test: Antagonist activity at human A2B receptor
T1 sequence (P29275 whole entry): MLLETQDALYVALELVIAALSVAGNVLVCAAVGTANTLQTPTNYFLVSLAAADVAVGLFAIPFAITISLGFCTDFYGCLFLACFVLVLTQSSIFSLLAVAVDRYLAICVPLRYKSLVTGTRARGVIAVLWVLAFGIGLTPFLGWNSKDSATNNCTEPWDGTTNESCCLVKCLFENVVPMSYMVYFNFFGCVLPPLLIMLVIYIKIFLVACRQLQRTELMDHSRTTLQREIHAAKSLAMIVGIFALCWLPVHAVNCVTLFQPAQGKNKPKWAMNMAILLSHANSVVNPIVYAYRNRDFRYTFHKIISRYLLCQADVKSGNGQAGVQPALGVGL

PC-3 [2] = test: Antimigratory activity in human PC-3 cells assessed as reduction in cell migration at Ki level incubated for 72 hrs by crystal violet staining based confocal microscopy; type: functional
Method in brief: (§1)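 Transwell migration, 8.0 μm pore polycarbonate membrane; 10⁵ cells seeded in serum-free medium in upper chamber, complete medium with 10% FBS below. Cells kept in RPMI 1640, 10% FBS. Migration scored after 72 h without or with treatment; migrated cells fixed in 4% paraformaldehyde, crystal violet stained, counted in five random fields; at least three chambers from three experiments.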

DU-145 [3] = test: Antimigratory activity in human DU-145 cells assessed as reduction in cell migration at Ki level incubated for 72 hrs by crystal violet staining based confocal microscopy; type: functional; method in brief: as §1
LNCaP [4] = test: Antimigratory activity in human LNCaP cells assessed as reduction in cell migration at Ki level incubated for 72 hrs by crystal violet staining based confocal microscopy; type: functional; method in brief: as §1
PC-3 [5] = test: Antimetastatic activity in human PC-3 cells assessed as effect on cell shape at Ki level incubated for 72 hrs by confocal laser scanning microscopy; type: functional, cell-based
PC-3 [6] = test: Antimetastatic activity in human PC-3 cells assessed as induction of actin skeleton reorganization at Ki level incubated for 72 hrs by confocal laser scanning microscopy; type: functional, cell-based
[7] = Stability in human liver microsomes in NADP incubated up to 60 mins by UPLC-MS/MS analysis; type: ADME, Microsome; details: read-out: Stabilty
Method in brief: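 Human microsomes at 37 °C in 50 mM phosphate buffer pH 7.4 with 3 mM MgCl2, 1 mM NADP, 10 mM glucose-6-phosphate, 1 U/mL G6PDH. Samples at 0, 10, 20, 40, 60 min quenched into cold acetonitrile with 0.5% formic acid, centrifuged; supernatant analysed by UPLC–MS/MS on C18 column.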

LNCaP [8] = test: Toxicity in human LNCaP cells assessed as effect on cell growth at 10 to 100 uM by MTT assay; type: cell-based; details: dose 10-100 µM
Method in brief: (§2)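 Prostate cancer cells cultured in RPMI 1640 with 10% FBS, penicillin and streptomycin at 37 °C, 5% CO2; tested at 10 and 100 μM by MTT assay with cisplatin as control.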

PC-3 [9] = test: Toxicity in human PC-3 cells assessed as effect on cell growth at 10 to 100 uM by MTT assay; type: cell-based; details: pc-3, 100 µM, dose 10-100 µM; method in brief: as §2
DU-145 [10] = test: Toxicity in human DU-145 cells assessed as effect on cell growth at 10 to 100 uM by MTT assay; type: cell-based; details: du-145, 100 µM, dose 10-100 µM; method in brief: as §2
CYP3A4 [11] = biological target: T2, CYP3A4 (Homo sapiens, UniProt P08684); test: Inhibition of CYP3A4 (unknown origin) expressed in insect cell microsomes at 1 uM in presence of BFC substrate by fluorescence based assay relative to control; type: ADME, Microsome; details: recombinant CYP3A4 expressed in insect cell microsomes, probe BFC
T2 sequence (P08684 whole entry, canonical isoform): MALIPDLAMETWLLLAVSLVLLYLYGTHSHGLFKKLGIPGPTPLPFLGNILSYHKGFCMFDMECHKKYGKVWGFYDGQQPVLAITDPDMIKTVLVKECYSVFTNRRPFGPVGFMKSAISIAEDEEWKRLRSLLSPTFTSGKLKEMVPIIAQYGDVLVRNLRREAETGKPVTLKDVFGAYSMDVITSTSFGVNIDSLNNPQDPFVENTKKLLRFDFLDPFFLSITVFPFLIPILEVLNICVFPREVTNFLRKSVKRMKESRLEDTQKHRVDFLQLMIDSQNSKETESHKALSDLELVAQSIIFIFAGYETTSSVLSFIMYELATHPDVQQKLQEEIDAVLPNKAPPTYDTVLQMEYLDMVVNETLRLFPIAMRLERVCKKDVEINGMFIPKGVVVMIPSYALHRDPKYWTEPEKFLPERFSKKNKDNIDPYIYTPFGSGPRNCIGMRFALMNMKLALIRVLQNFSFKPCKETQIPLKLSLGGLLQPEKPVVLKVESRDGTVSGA
Method in brief: (§3)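 cDNA-expressed P450 in insect cell microsomes; cofactor mix of KH2PO4 buffer, 1.3 mM NADP, 3.3 mM MgCl2, 3.3 mM glucose-6-phosphate, 0.4 U/mL G6PDH. Preincubated 5 min at 37 °C, started with prewarmed enzyme/substrate mix, stopped at an isoform-specific time. Fluorescence read; percentage inhibition at 1 and 10 μM; mean of n = 3.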

CYP3A4 [12] = biological target: T2, CYP3A4; test: Inhibition of CYP3A4 (unknown origin) expressed in insect cell microsomes at 10 uM in presence of BFC substrate by fluorescence based assay relative to control; type: ADME, Microsome; details: recombinant CYP3A4 expressed in insect cell microsomes, probe BFC; method in brief: as §3
CYP3A4 [13] = biological target: T2, CYP3A4; test: Inhibition of CYP3A4 (unknown origin) expressed in insect cell microsomes at 1 uM in presence of DBF substrate by fluorescence based assay relative to control; type: ADME, Microsome; details: recombinant CYP3A4 expressed in insect cell microsomes, probe DBF; method in brief: as §3
CYP3A4 [14] = biological target: T2, CYP3A4; test: Inhibition of CYP3A4 (unknown origin) expressed in insect cell microsomes at 10 uM in presence of DBF substrate by fluorescence based assay relative to control; type: ADME, Microsome; details: recombinant CYP3A4 expressed in insect cell microsomes, probe DBF; method in brief: as §3
CYP2D6 [15] = biological target: T3, CYP2D6 (Homo sapiens, UniProt P10635); test: Inhibition of CYP2D6 (unknown origin) expressed in insect cell microsomes at 1 uM by fluorescence based assay relative to control; type: ADME, Microsome; details: recombinant CYP2D6 expressed in insect cell microsomes; method in brief: as §3
T3 sequence (P10635 whole entry): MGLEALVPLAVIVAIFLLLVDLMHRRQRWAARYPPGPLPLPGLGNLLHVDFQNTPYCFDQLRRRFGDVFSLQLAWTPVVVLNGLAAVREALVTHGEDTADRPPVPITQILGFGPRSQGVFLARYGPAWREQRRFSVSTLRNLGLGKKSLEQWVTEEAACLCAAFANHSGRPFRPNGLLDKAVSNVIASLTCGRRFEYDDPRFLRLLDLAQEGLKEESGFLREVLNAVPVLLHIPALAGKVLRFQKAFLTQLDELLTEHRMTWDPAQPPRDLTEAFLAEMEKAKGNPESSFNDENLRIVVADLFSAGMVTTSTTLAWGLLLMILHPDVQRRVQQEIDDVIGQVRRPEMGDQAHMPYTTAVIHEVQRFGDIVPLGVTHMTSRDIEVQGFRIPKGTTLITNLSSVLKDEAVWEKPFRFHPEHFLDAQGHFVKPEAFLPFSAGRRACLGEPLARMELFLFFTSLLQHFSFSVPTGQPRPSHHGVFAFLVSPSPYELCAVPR

CYP2D6 [16] = biological target: T3, CYP2D6; test: Inhibition of CYP2D6 (unknown origin) expressed in insect cell microsomes at 10 uM by fluorescence based assay relative to control; type: ADME, Microsome; details: recombinant CYP2D6 expressed in insect cell microsomes; method in brief: as §3
[17] = biological target: T4, Adenosine receptor A3 (Homo sapiens) (UniProt P0DMS8); test: Displacement of [3H]NECA from adenosine A3 receptor expressed in human HeLa cell membranes at 1 uM incubated for 180 mins by scintillation counting method; details: Cell membrane
T4 sequence (whole entry): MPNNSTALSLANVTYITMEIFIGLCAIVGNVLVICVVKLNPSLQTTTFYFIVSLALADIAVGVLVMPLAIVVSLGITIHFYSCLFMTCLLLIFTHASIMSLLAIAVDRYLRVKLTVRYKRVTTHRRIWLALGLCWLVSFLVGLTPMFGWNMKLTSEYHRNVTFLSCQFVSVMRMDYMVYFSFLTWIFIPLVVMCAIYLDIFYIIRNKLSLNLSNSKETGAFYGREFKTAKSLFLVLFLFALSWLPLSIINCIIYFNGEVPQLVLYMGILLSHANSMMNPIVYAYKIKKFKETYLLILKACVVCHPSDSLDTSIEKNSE
Method in brief: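 hA3AR in HeLa membranes (3 pmol/mg protein) with 10 nM [3H]NECA (KD 8.7 nM); nonspecific binding with 100 μM R-PIA; incubated 180 min at 25 °C, washed, filtered, radioactivity counted.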

[18] = biological target: Adenosine receptor A2a (Homo sapiens) (UniProt P29274); test: Displacement of [3H]ZM2421385 from adenosine A2A receptor expressed in human HeLa cell membranes at 1 uM incubated for 30 mins by scintillation counting method; details: Cell membrane
Chain of Adenosine receptor A2a (Homo sapiens) (P29274 whole entry): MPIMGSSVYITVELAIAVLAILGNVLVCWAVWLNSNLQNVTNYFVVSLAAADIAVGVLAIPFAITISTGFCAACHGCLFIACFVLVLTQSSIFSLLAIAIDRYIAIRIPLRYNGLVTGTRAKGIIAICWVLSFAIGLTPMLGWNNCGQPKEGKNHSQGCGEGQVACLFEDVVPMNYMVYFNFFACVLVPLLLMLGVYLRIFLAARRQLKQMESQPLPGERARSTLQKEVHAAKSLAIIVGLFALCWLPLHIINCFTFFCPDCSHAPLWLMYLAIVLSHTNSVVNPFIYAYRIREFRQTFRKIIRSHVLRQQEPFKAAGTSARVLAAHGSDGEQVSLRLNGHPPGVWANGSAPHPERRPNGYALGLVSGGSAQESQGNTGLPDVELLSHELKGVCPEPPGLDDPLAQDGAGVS

[19] = biological target: T5, Adenosine receptor A1 (Homo sapiens) (UniProt P30542); test: Displacement of [3H]DPCPX from human adenosine A1 receptor expressed in CHO cell membranes at 1 uM incubated for 60 mins by scintillation counting method; details: Cell membrane
T5 sequence (whole entry): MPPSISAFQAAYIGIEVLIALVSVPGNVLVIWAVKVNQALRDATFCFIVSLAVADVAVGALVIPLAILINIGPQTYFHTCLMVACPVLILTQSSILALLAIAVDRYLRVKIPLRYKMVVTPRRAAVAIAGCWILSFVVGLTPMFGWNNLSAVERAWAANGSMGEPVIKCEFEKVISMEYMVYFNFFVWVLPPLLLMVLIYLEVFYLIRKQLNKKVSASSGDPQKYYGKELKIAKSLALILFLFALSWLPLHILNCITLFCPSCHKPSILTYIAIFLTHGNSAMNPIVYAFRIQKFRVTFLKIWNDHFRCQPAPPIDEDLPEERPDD

Adenosine receptor A2b [20] = biological target: T1, Adenosine receptor A2b; test: Displacement of [3H]DPCPX from human adenosine A2B receptor expressed in HEK293 cell membranes incubated for 30 mins by scintillation counting method; design: species or system Cell membrane
Adenosine receptor A1 = biological target: T6, Adenosine receptor A1 (Homo sapiens, UniProt P30542); test: Displacement of [3H]DPCPX from human adenosine A1 receptor expressed in CHO cell membranes incubated for 60 mins by scintillation counting method; design: species or system Cell membrane
T6 sequence (P30542 whole entry): T5 sequence (whole entry)

[21] = biological target: T7, Adenosine receptor A2b (Homo sapiens) (UniProt P29275); test: Displacement of [3H]DPCPX from human adenosine A2B receptor expressed in HEK293 cell membranes at 1 uM incubated for 30 mins by scintillation counting method; details: Cell membrane, filed as antagonist
T7 sequence (whole entry): T1 sequence (P29275 whole entry)

Compound: CCCn1c(=O)[nH]c2nc(-c3cnn(Cc4cccc(C(F)(F)F)c4)c3)[nH]c2c1=O
- Ki (Adenosine receptor A2b [1]): 6 nM

Compound: CCCn1c(=O)[nH]c2nc(-c3ccc(S(=O)(=O)N4CCN(c5ccc(Cl)cc5)CC4)cc3)[nH]c2c1=O
- Activity (PC-3 [2]): Active
- Activity (DU-145 [3]): Active
- Activity (LNCaP [4]): Active
- Activity (PC-3 [5]): Active
- Activity (PC-3 [6]): Active

Compound: CCOC(=O)C1=C(C)NC(=O)NC1c1ccsc1 (racemic)
- remaining at 1 h [7]: 65%
- Activity (LNCaP [8]): Non-Toxic
- Activity (PC-3 [9]): Non-Toxic
- Activity (DU-145 [10]): Non-Toxic
- Activity (PC-3 [2]): 35%
- Activity (DU-145 [3]): Active
- Activity (LNCaP [4]): Active
- Activity (PC-3 [5]): Active
- Activity (PC-3 [6]): Active
- inhibition at 1 µM (CYP3A4 [11]): 15%
- inhibition at 10 µM (CYP3A4 [12]): 44%
- inhibition at 1 µM (CYP3A4 [13]): 4%
- inhibition at 10 µM (CYP3A4 [14]): 12%
- inhibition at 1 µM (CYP2D6 [15]): 15%
- inhibition at 10 µM (CYP2D6 [16]): 22%

Compound: CC1=C(C(=O)OC(C)C)C(c2ccco2)NC(=S)N1 (racemic)
- inhibition [17]: 1%
- remaining at 1 h [7]: 77%
- Activity (LNCaP [8]): Non-Toxic
- Activity (PC-3 [9]): Non-Toxic
- Activity (DU-145 [10]): Non-Toxic
- Activity (PC-3 [2]): 50%
- Activity (DU-145 [3]): Active
- Activity (LNCaP [4]): Active
- Activity (PC-3 [5]): Active
- Activity (PC-3 [6]): Active
- inhibition at 1 µM (CYP3A4 [11]): 1%
- inhibition at 10 µM (CYP3A4 [12]): 13%
- inhibition at 1 µM (CYP3A4 [13]): 3%
- inhibition at 10 µM (CYP3A4 [14]): 1%
- inhibition at 1 µM (CYP2D6 [15]): 15%
- inhibition at 10 µM (CYP2D6 [16]): 12%

Compound: CC1=C(C(=O)OC2CCCC2)C(c2ccsc2)NC(=O)N1 (racemic)
- inhibition [18]: 1%
- inhibition [19]: 5%
- Ki (Adenosine receptor A2b [20]): 659 nM
- inhibition [17]: 5%

Compound: CC1=C(C(=O)OCC2CC2)C(c2ccsc2)NC(=O)N1 (racemic)
- inhibition [18]: 46%
- inhibition [19]: 39%
- Ki (Adenosine receptor A2b [20]): 724 nM
- inhibition [17]: 3%

Compound: CC1=C(C(=O)OCC2CCC2)C(c2ccsc2)NC(=O)N1 (racemic)
- inhibition [18]: 32%
- inhibition [19]: 48%
- Ki (Adenosine receptor A2b [20]): 1040 nM
- inhibition [17]: 2%

Compound: CC1=C(C(=O)OCC(C)C)C(c2ccoc2)NC(=O)N1 (racemic)
- inhibition [18]: 31%
- Ki (Adenosine receptor A1): 3090 nM
- Ki (Adenosine receptor A2b [20]): 326 nM
- inhibition [17]: 16%

Compound: CC1=C(C(=O)OCc2ccccc2)C(c2ccco2)NC(=O)N1C (racemic)
- inhibition [18]: 37%
- Ki (Adenosine receptor A1): 1740 nM
- inhibition [21]: 41%
- inhibition [17]: 11%
